Consider five molecules from ChEMBL document CHEMBL4004850, “Rational design of reversible inhibitors for trehalose 6-phosphate phosphatases” (Eur J Med Chem, 2017).

Series [1] concerns the target T1, Trehalose-phosphatase (Brugia malayi, UniProt A8NS89).
T1 sequence (A8NS89 whole entry): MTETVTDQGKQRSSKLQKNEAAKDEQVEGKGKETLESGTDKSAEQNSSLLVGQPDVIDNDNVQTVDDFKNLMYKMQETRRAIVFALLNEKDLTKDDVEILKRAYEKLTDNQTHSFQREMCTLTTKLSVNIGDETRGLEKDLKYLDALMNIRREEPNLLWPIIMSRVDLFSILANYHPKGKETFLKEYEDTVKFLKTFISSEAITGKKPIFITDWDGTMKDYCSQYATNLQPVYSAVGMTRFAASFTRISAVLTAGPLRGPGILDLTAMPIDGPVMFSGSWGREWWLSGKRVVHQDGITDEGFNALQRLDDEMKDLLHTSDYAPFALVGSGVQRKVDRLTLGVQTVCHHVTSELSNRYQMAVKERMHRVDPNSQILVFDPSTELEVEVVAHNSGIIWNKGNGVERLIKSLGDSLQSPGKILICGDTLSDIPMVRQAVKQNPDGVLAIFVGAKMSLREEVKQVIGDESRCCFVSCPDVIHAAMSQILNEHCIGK
The series is described as follows: Competitive inhibition of Brugia malayi T6PP using T6P as substrate by Lineweaver-Burk plot analysis. The method in brief:
(§1)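 Continuous phosphate-release assay (EnzChek, MESG/purine nucleoside phosphorylase) at 25 °C. Initial velocities of T6P hydrolysis by T6PP were taken at varied T6P with inhibitor at 0, Ki and 2×Ki. Km and Vmax come from double-reciprocal plots.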

A short description of series [2]: Inhibition of Ascaris suum T6PP using T6P as substrate by Lineweaver-Burk plot analysis.
Series [3] is described as follows: Inhibition of Shigella boydii T6PP using T6P as substrate by Lineweaver-Burk plot analysis. The method in brief: as §1
Series [4] in a line: Inhibition of Salmonella typhimurium T6PP using T6P as substrate by Lineweaver-Burk plot analysis. More on the design: species or system Salmonella enterica subsp. enterica serovar Typhimurium. The method in brief: as §1
The target in series [5] is T2, Trehalose-phosphatase (Brugia malayi) (UniProt A8NS89).
T2 sequence (whole entry): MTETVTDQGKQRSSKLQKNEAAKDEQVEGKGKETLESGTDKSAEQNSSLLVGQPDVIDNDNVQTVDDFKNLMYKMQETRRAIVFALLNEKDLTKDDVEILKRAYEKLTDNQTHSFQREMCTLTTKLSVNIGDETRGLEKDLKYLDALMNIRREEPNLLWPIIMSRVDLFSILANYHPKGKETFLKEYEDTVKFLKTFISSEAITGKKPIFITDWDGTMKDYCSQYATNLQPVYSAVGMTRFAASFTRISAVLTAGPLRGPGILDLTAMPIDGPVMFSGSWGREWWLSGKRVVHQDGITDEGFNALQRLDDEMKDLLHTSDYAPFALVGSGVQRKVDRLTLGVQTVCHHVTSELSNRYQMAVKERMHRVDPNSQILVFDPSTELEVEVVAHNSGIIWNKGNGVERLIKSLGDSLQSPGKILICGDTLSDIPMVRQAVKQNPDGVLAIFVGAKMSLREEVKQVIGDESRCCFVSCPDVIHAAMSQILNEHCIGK
Briefly: Inhibition of Brugia malayi T6PP using T6P as substrate assessed as fraction of enzyme unbound with compound by measuring ratio of initial velocities of T6P substrate hydrolysis in presence and absence of compound at 1 mM […] by BioMol green dye based HTS assay.

Series [6] deals with Ascaris suum. The series is described as follows: Inhibition of Ascaris suum T6PP using T6P as substrate assessed as fraction of enzyme unbound with compound by measuring ratio of initial velocities of T6P substrate hydrolysis in presence and absence of compound at 1 mM after 5 mins by BioMol green dye based HTS assay. The procedure, abridged:
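T6P is at half saturation ([T6P] = Km), with and without 1 mM inhibitor, at 25 °C. Released phosphate is detected with dye (30 min incubation) by A625. The reported value is V_I/V, the initial-velocity ratio.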

The test system of series [7] is Shigella boydii. The series is described as follows: Inhibition of Shigella boydii T6PP using T6P as substrate assessed as fraction of enzyme unbound with compound by measuring ratio of initial velocities of T6P substrate hydrolysis in presence and absence of compound at 1 mM after 5 mins by BioMol green dye based HTS assay. The procedure, abridged: (§2)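 Freshly purified St-T6PP or Sb-T6PP (5–25 nM) in 50 mM Hepes pH 7.5, 25 mM NaCl, 2 mM MgCl₂, 5% glycerol at 25 °C. T6P at half saturation (Km) for each enzyme. Hydrolysis rate was compared with and without 1 mM inhibitor; phosphate read at 625 nm after 30 min incubation. The ratio VI/V gives the fraction of enzyme not inhibitor-bound.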

In series [8] the test system is Salmonella enterica subsp. enterica serovar Typhimurium. Briefly: Inhibition of Salmonella typhimurium T6PP using T6P as substrate assessed as fraction of enzyme unbound with compound by measuring ratio of initial velocities of T6P substrate hydrolysis in presence and absence of compound at 1 mM after 5 mins by BioMol green dye based HTS assay. The method in brief: as §2

Series [9] concerns Shigella boydii. Briefly: Inhibition of Shigella boydii T6PP assessed as Vmax for substrate using T6P as substrate by Lineweaver-Burk plot analysis. The method in brief:
as §1

Series [10] relates to Shigella boydii. Briefly: Inhibition of Shigella boydii T6PP assessed as Km for substrate using T6P as substrate by Lineweaver-Burk plot analysis. The method in brief: as §1
Series [11] relates to Ascaris suum. The series is described as follows: Inhibition of Ascaris suum T6PP assessed as Vmax for substrate using T6P as substrate by Lineweaver-Burk plot analysis. The method in brief:
as §1

Series [12] concerns Ascaris suum. The series is described as follows: Inhibition of Ascaris suum T6PP assessed as Km for substrate using T6P as substrate by Lineweaver-Burk plot analysis. The method in brief: as §1
Series [13] concerns Salmonella enterica subsp. enterica serovar Typhimurium. The series is described as follows: Inhibition of Salmonella typhimurium T6PP assessed as Vmax for substrate using T6P as substrate by Lineweaver-Burk plot analysis. The procedure, abridged:
as §1

For series [14] the test system is unchanged. Briefly: Inhibition of Salmonella typhimurium T6PP assessed as Km for substrate using T6P as substrate by Lineweaver-Burk plot analysis. The procedure, abridged:
as §1

In series [15] the target is T1, Trehalose-phosphatase. The series is described as follows: Reversible competitive inhibition of Brugia malayi T6PP using T6P as substrate by Lineweaver-Burk plot analysis.
Substrate in series [16]: O=P(O)(O)OC[C@H]1O[C@@H](Oc2ccccc2)[C@H](O)[C@@H](O)[C@@H]1O
The series is described as follows: Activity at Brugia malayi T6PP.

Compound in series [17]: CCCCCCCCc1ccc(O[C@@H]2O[C@H](COS(=O)(=O)O)[C@@H](O)[C@H](O)[C@H]2O)cc1
Briefly: (§3) Competitive inhibition of Brugia malayi T6PP assessed as Vmax for substrate using T6P as substrate by Lineweaver-Burk plot analysis. The method in brief: as §1

Compound in series [18]: CCCCCCCCc1ccc(O[C@H]2O[C@H](COS(=O)(=O)O)[C@@H](O)[C@H](O)[C@H]2O)cc1
The description is as §3. The procedure, abridged:
as §1

Compound in series [19]: CCCCCCc1ccc(O[C@H]2O[C@H](COS(=O)(=O)O)[C@@H](O)[C@H](O)[C@H]2O)cc1
Described as §3. The procedure, abridged: as §1

Compound in series [20]: O=S(=O)(O)OC[C@H]1O[C@H](OCc2ccccc2)[C@H](O)[C@@H](O)[C@@H]1O
Described as §3. The method in brief: as §1

Compound in series [21]: CCCCCCCCc1ccc(O[C@@H]2O[C@H](COS(=O)(=O)O)[C@@H](O)[C@H](O)[C@H]2O)cc1
Briefly: (§4) Competitive inhibition of Brugia malayi T6PP assessed as Km for substrate using T6P as substrate by Lineweaver-Burk plot analysis. The method in brief: as §1

Compound in series [22]: CCCCCCCCc1ccc(O[C@H]2O[C@H](COS(=O)(=O)O)[C@@H](O)[C@H](O)[C@H]2O)cc1
The series is described as §4. The method in brief:
as §1

Compound in series [23]: CCCCCCc1ccc(O[C@H]2O[C@H](COS(=O)(=O)O)[C@@H](O)[C@H](O)[C@H]2O)cc1
The description is as §4. The procedure, abridged:
as §1

Compound in series [24]: O=S(=O)(O)OC[C@H]1O[C@H](OCc2ccccc2)[C@H](O)[C@@H](O)[C@@H]1O
The series is described as §4. The procedure, abridged:
as §1

Compound in series [25]: O=S(=O)(O)OC[C@H]1O[C@@H](Oc2ccccc2)[C@H](O)[C@@H](O)[C@@H]1O
Briefly: (§5) Reversible competitive inhibition of Brugia malayi T6PP assessed as Vmax for substrate using T6P as substrate by Lineweaver-Burk plot analysis.

Compound in series [26]: O=S(=O)(O)OC[C@H]1O[C@H](Oc2ccccc2)[C@H](O)[C@@H](O)[C@@H]1O
The series is described as §5.

Compound in series [27]: O=S(=O)(O)OC[C@H]1O[C@@H](Oc2ccccc2)[C@H](O)[C@@H](O)[C@@H]1O
Briefly: (§6) Reversible competitive inhibition of Brugia malayi T6PP assessed as Km for substrate using T6P as substrate by Lineweaver-Burk plot analysis.

Compound in series [28]: O=S(=O)(O)OC[C@H]1O[C@H](Oc2ccccc2)[C@H](O)[C@@H](O)[C@@H]1O
Described as §6.

Substrate in series [29]: CCCCCCCCc1ccc(O[C@H]2O[C@H](COS(=O)(=O)O)[C@@H](O)[C@H](O)[C@H]2O)cc1
The note with it: Pseudomonas putida KT2440; 200 uM.

Substrate in series [30]: CCCCCCCCc1ccc(O[C@H]2O[C@H](COS(=O)(=O)O)[C@@H](O)[C@H](O)[C@H]2O)cc1
The note with it: Pseudomonas putida KT2440; 200 uM. This is another data set of the same source.

A word on the Ki: it is a measure of affinity in units of concentration, obtained from inhibition or displacement. Lower therefore signals a stronger hold on the target. For orientation: Vmax means the rate approached at saturating substrate. In general, Km refers to the substrate concentration at which the rate is half of its maximum. For the molecule `CCCCCCCCc1ccc(O[C@@H]2O[C@H](COS(=O)(=O)O)[C@@H](O)[C@H](O)[C@H]2O)cc1`, the Ki is 60 to 61 µM on Trehalose-phosphatase [1], 180 µM in series [2], 13 µM in [3] and 120 µM in series [4]. The Ratio turned out to be 0.07 in series [5], 0.02 in the series with Ascaris suum [6], 0.04 in the series with Shigella boydii [7] and 0.01 in [8]. The Vmax in the series on Shigella boydii [9] was found to be 0.495 µM/s; in the series with Ascaris suum [11] it was 0.343 µM/s; in [13] it was 0.183 µM/s. Further, the Michaelis-Menten constant (Km) in the series with Shigella boydii [10] is 222 µM; with Ascaris suum [12], 336 µM; in series [14], 428 µM.

Regarding `O=S(=O)(O)OC[C@H]1O[C@H](Oc2ccccc2)[C@H](O)[C@@H](O)[C@@H]1O`, the Ratio in [5] was 0.42; in the series on Ascaris suum [6] it was 0.71; with Shigella boydii [7] it was 0.76; in series [8], 0.64. The molecule also showed a Ki on Trehalose-phosphatase [15] of 320 µM.

Take `CCCCCCc1ccc(O[C@H]2O[C@H](COS(=O)(=O)O)[C@@H](O)[C@H](O)[C@H]2O)cc1`: the Ki at Trehalose-phosphatase [1] is 80 to 82 µM; in series [2], 350 µM; in series [3], 78 µM; in series [4] it was 280 µM. For the same molecule, the Vmax with Shigella boydii [9] came to 0.541 µM/s; in the series on Ascaris suum [11], 0.631 µM/s; in series [13] it was 0.495 µM/s. Also, the results for the Michaelis-Menten constant (Km) (in the series with Shigella boydii [10]; in the series on Ascaris suum [12]; in [14]) were 239 µM, 353 µM and 394 µM, respectively.

B1: Trehalose-phosphatase (Brugia malayi), A8NS89 (protein)
chain: MTETVTDQGKQRSSKLQKNEAAKDEQVEGKGKETLESGTDKSAEQNSSLLVGQPDVIDNDNVQTVDDFKNLMYKMQETRRAIVFALLNEKDLTKDDVEILKRAYEKLTDNQTHSFQREMCTLTTKLSVNIGDETRGLEKDLKYLDALMNIRREEPNLLWPIIMSRVDLFSILANYHPKGKETFLKEYEDTVKFLKTFISSEAITGKKPIFITDWDGTMKDYCSQYATNLQPVYSAVGMTRFAASFTRISAVLTAGPLRGPGILDLTAMPIDGPVMFSGSWGREWWLSGKRVVHQDGITDEGFNALQRLDDEMKDLLHTSDYAPFALVGSGVQRKVDRLTLGVQTVCHHVTSELSNRYQMAVKERMHRVDPNSQILVFDPSTELEVEVVAHNSGIIWNKGNGVERLIKSLGDSLQSPGKILICGDTLSDIPMVRQAVKQNPDGVLAIFVGAKMSLREEVKQVIGDESRCCFVSCPDVIHAAMSQILNEHCIGK
For B1, the kcat in series [16] amounted to 1.4 ×10⁻² /s. The Vmax in series [17] turned out to be 0.584 µM/s; in series [18] it was 0.924 µM/s; in series [19], 0.375 µM/s; in series [20], 0.457 µM/s; in [25] it was 0.57 µM/s; in series [26], 0.496 µM/s. Further, the Km in series [21] worked out at 156 µM; in series [22] it was 229 µM; in series [23], 234 µM; in [24], 127 µM; in series [27] it was 126 µM; in series [28], 109 µM.

B2: D-glycero-beta-D-manno-heptose-1,7-bisphosphate 7-phosphatase (Pseudomonas putida (strain ATCC 47054 / DSM 6125 / NCIMB 11950 /KT2440)), Q88RS0 (protein)
chain: MKLLILDRDGVINYDSDAYIKTLEEWVPIPGSVDAIAQLSKAGWTVAVATNQSGIARGYYPLATLEAMHARLRALVAEQGGEVGHIVYCPHGPDEGCDCRKPKPGMLRAIAEHYQIGLEGVWFVGDSKGDLEAALAVGAQPVLVKTGKGERTLEKGVPETTLIFDDLAAIARELI
For B2, the Vmax in series [29] worked out at 0.106 µM/s; in series [30], 0.0175 µM/s.
